Assay outcomes as filed in PubChem.
Compounds with a hit are over-represented: about 2.6% of the library has one in this group of screens.
TCR CD3 inh – human TCR-CD3 binding inhibition; inhibition, % at 9.4 µM; TAMRA-labeled TCR probe fluorescence, biochemical; actives 0.37% (n = 360,000); AID 651800; in the data active means inhibition above about 19%;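 further: recombinant mutant TCR 2C K166C tagged with TAMRA read by polarization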
mABHD4 FP – ABHD4 (mouse) inhibition, primary FP screen | Q8VD66 | purified mABHD4, FP-Rh probe fluorescence polarization | inhibition, % at 8.92 µM | actives 0.54% (n = 370,000);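 active means inhibition exceeding the mean over every tested compound plus 3 SD, cut at about 30% in these data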
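Material: mouse ABHD4 enzyme, wild type; Benchmarks: S159A mutant high control, sample median low control; Buffer or medium: HEPES pH 7.0, NaCl, Pluronic buffer; Signal: fluorescence polarization; Read-out: percent inhibition of probe binding, normalized to plate controls; Timing: pre-incubation 45 min, probe exposure 60 min, at 25 °C; Dosing: 8.92 µM, single dose.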
HTRA1 inhibitor – blocks human HTRA1 serine peptidase. AID 504803. recombinant HTRA1, FP-rhodamine activity-based probe, fluorescence polarization. inhibition, % at 5.96 µM. Q92743. actives 0.5% (n = 340,000); in the data active means inhibition above about 36%
SIAE primary – human SIAE inhibition, primary screen | inhibition, % at 9.66 µM | actives 0.69% (n = 370,000) | Q9HAT2 | SIAE FP-Rh probe binding, fluorescence polarization;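 active means inhibition above a cutoff: mean of compounds within the control limits plus 3 SD of those, cut at about 17% in these data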
PRMT1 FP inh – blocks human protein arginine methyltransferase 1; inhibition, % at 2.79 µM; actives 1.3% (n = 370,000); Q99873; recombinant PRMT1, activity-based probe fluorescence polarization;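 active means inhibition above about 21% made by adding two undisclosed values, limit read from the data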
Target sequence (Q99873 whole entry, looked up): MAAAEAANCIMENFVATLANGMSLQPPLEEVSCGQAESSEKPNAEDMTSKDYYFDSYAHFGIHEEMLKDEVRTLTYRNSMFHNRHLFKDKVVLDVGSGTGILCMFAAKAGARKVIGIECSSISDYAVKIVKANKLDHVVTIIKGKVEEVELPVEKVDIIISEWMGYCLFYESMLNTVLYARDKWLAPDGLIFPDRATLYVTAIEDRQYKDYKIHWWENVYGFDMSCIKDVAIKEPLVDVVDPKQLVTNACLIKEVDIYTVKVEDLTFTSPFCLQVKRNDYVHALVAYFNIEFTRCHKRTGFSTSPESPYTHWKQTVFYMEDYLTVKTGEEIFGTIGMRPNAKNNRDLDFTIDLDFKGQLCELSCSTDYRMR
PRMT1 confirm – confirmation of human PRMT1 inhibitors | shares compounds with PRMT1 FP inh | recombinant His-PRMT1, activity-based probe fluorescence polarization | actives 42% (n = 3,300) | inhibition, % at 2.79 µM;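 active means mean inhibition across replicates above the hit cutoff derived for the earlier primary screen, cut at about 22% in these data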
Large screens that a line does not name were inactive (follow-up assays come after a bar, where shown).

Cc1ccc2[nH]c(CNC(=O)c3ccccc3F)cc2c1	none
Cc1ccc(N)cc1O	PRMT1 FP inh 39 | PRMT1 confirm inactive
Nc1ccc2[nH]c(=S)[nH]c2c1	none
O=C(Nc1ccccc1)C(Cl)C(=O)c1ccccc1 (stereo unspecified)	PRMT1 FP inh 62 | PRMT1 confirm 79
CC1Sc2ccc(C(=O)NCc3ccccn3)cc2NC1=O (stereo unspecified)	PRMT1 FP inh 34 | PRMT1 confirm inactive
Cc1ccc(NC(=O)COC(=O)Cc2ccc(Br)cc2)cc1S(=O)(=O)N1CCOCC1	none
CCCCNc1cccc2c1S(=O)(=O)N[C@H](CC(C)C)CO2	none (no result: HTRA1 inhibitor)
COc1ccc(S(=O)(=O)N(CC(=O)NCC2CCCO2)Cc2ccccc2)cc1 (stereo unspecified)	none
N#CC1=C(SCC(=O)c2ccccc2)NC2=C(C(=O)CCC2)C1c1ccco1 (stereo unspecified)	PRMT1 FP inh 35 | PRMT1 confirm inactive
FC(F)Sc1ccc(Nc2ncnc3nc[nH]c23)cc1	PRMT1 FP inh 35 | PRMT1 confirm inactive
COC(=O)c1ccc2nc(-c3ccco3)c(Cc3cccc(F)c3)n2c1	PRMT1 FP inh 43 (no result: HTRA1 inhibitor) | PRMT1 confirm 36
CCCC(=O)OC[C@H]1CN(C2CCCC2)S(=O)(=O)c2c(F)cccc2O1	none (no result: HTRA1 inhibitor)
CCCN1C(=O)S/C(=C\c2ccc(N3CCOCC3)o2)C1=O	PRMT1 FP inh 26 | PRMT1 confirm inactive
CCOC(=O)c1c(-c2ccco2)csc1NC(=O)COC(=O)c1cnccn1	PRMT1 FP inh 25 | PRMT1 confirm inactive
CCc1cc(C(=O)N2CCCC(C(=O)c3ccc(Oc4ccccc4)cc3)C2)n(C)n1 (stereo unspecified)	none
CC1(C(=O)Nc2ccc3c(c2)OCO3)CCN1C(=O)CCc1cccs1 (stereo unspecified)	none (no result: HTRA1 inhibitor)
CC(C)(C)c1ccc(C(=O)N/C(=C\c2ccco2)C(=O)Nc2ccccc2C(=O)O)cc1	PRMT1 FP inh 46 | PRMT1 confirm inactive
CCOC(=O)CC1=C(C#N)C(c2cccnc2)C(C(=O)OCC)=C(N)O1 (stereo unspecified)	none
CC1=C(C(=O)O)N2C(=O)C(NC(=O)c3c(F)cccc3F)C2SC1 (stereo unspecified)	none
Cc1csc(=O)n1CC(=O)Nc1nc2ccccc2s1	none
C/C(=N\NC(=O)c1nnn(-c2nonc2N)c1CSc1ccccc1)c1ccc2c(c1)OCO2	none
Nc1ccc2c3c(cccc13)CC2	PRMT1 FP inh 66 | PRMT1 confirm inactive
Cc1cc(C)c(S(=O)(=O)NCC23C=CC(O2)C2C(=O)N(c4ccccc4)C(=O)C23)c(C)c1 (stereo unspecified)	PRMT1 FP inh 54 | PRMT1 confirm inactive
O=C(CC(Nc1ccc(Cl)cc1Cl)C(=O)O)c1ccccc1 (stereo unspecified)	PRMT1 FP inh 39 | PRMT1 confirm inactive
Cc1ccc(C(c2ccc(C)o2)c2cccc([N+](=O)[O-])c2O)o1	none
CN1CCN(CCCCOc2ccc(Br)cc2)CC1	none
Cc1ccc2nc(-c3ccco3)c(Cc3ccsc3)n2c1	PRMT1 FP inh 35 (no result: HTRA1 inhibitor) | PRMT1 confirm 27
COC(=O)CSCc1nc2ccccc2[nH]c1=O	PRMT1 FP inh 34 | PRMT1 confirm 55
Clc1cccc(C2Nc3cccc4cccc(c34)N2)c1	none
O=C(NC1CCCCC1)C(=O)c1c[nH]c2ccccc12	none
O=Cc1ccc(-c2ccc(F)cc2)o1	none
Cc1ccccc1-c1nnc(SCC(=O)NC2CCS(=O)(=O)C2)n1C (stereo unspecified)	none
CCOc1ccc(N2C(=O)CC(NC3CCN(C(=O)c4cccc(Cl)c4)CC3)C2=O)cc1 (stereo unspecified)	PRMT1 FP inh 65 | PRMT1 confirm inactive
N#Cc1c2c(c(-c3ccco3)[nH]c1=O)CCCC2	PRMT1 FP inh 46 | PRMT1 confirm inactive
Cc1ccc(C(=O)Nn2c(O)c(C=C3N=c4ccccc4=N3)sc2=S)cc1	PRMT1 FP inh 55 | PRMT1 confirm inactive
CC(=O)Nc1ccc(S(=O)(=O)N2CCN(C(=O)c3ncoc3-c3ccccc3)CC2)cc1	none
C[C@]12CC[C@H](O)CC1=C[C@H](O)C1C2CC[C@@]2(C)C1CC[C@@]2(O)C#Cc1ccc(CN)cc1 (stereo partly specified)	none
O=C1C2C3C=CC(CNS(=O)(=O)c4ccccc4[N+](=O)[O-])(O3)C2C(=O)N1c1ccccc1 (stereo unspecified)	PRMT1 FP inh 76 | PRMT1 confirm 42
N#CC1(NC(=O)CN2C(=O)NC(Cc3c[nH]c4ccccc34)C2=O)CCCCC1 (stereo unspecified)	none
COc1ccc(NC(=O)/C=C/c2ccc(C)o2)cc1S(=O)(=O)N1CCOCC1	PRMT1 FP inh 45 | PRMT1 confirm 30
O=C(O)/C(=C\c1ccc(-c2ccc(F)cc2)o1)c1ccccc1	PRMT1 FP inh 28 | PRMT1 confirm inactive
COc1ccc(-n2c(SCC(=O)Nc3ccc(Cl)cc3)nc(O)c(Cc3ccccc3)c2=O)cc1	PRMT1 FP inh 34 | PRMT1 confirm 32
Cc1ccc(CNS(=O)(=O)c2ccc(CN3C(=O)c4cccnc4C3=O)cc2)o1	PRMT1 FP inh 26 | PRMT1 confirm inactive
COc1ccc(C(=O)NCCCN2CCCC2=O)cc1S(=O)(=O)N1CCOCC1	none
CCC1(C)Cc2c(C#N)c(N)n(-c3ccccc3)c(=S)c2CO1 (stereo unspecified)	none
S=c1[nH]c2ccc(Cc3ccc4[nH]c(=S)[nH]c4c3)cc2[nH]1	PRMT1 FP inh 30 | PRMT1 confirm inactive
COc1ccc(CNC(=O)CCCC(=O)n2nc(C)c3ccccc32)cc1	none
Cc1c(C(=O)O)nn(-c2cccc(C(F)(F)F)c2)c(=O)c1C#N	PRMT1 FP inh 29 | PRMT1 confirm inactive
O=C(Nn1c(O)c(C=C2N=c3ccccc3=N2)sc1=S)c1cccc(Cl)c1	PRMT1 FP inh 39 | PRMT1 confirm inactive
Cc1ccc(NC(=O)CSC(N)=O)cc1Cl	PRMT1 FP inh 28 | PRMT1 confirm 89
Cc1ccccc1C(=O)NNC(=O)c1cc(S(=O)(=O)N2CCOCC2)ccc1C	none
COc1cc(/C=C/C(=O)Nc2ccc(OC)c(S(=O)(=O)N3CCOCC3)c2)ccc1OC(F)F	none
N#CC(C#N)=C1C=CC=CN1/C(=C\c1ccccc1Cl)C(=O)c1ccccc1	PRMT1 FP inh 29 | PRMT1 confirm 32
NC(=O)SCC(=O)Nc1ccc(Cl)c(Cl)c1	PRMT1 FP inh 49 | PRMT1 confirm 94
Cc1cc(NS(=O)(=O)c2ccc(NC(=O)/C=C/c3ccc(C)o3)cc2)nc(C)n1	PRMT1 FP inh 55 | PRMT1 confirm 54
O=[N+]([O-])c1ccc(N2CCN(Cc3ccccc3)CC2)c2c1no[n+]2[O-]	PRMT1 FP inh 54 | PRMT1 confirm inactive
C[C@H](CO)N1C[C@H](C)[C@@H](CN(C)S(=O)(=O)c2ccccc2)Oc2ccc(NC(=O)Cc3ccccc3)cc2C1=O	none
CC(C)Cn1c(N)c(C(=O)CSc2n[nH]c(N)n2)c(=O)n(C)c1=O	none
